Screening data from PubChem.
Lmaj promast: inhibitors of Leishmania major promastigote growth | AID 1063 | Leishmania major promastigotes, resazurin fluorescence viability | actives 9% (n = 200,000) | inhibition, % at 10 µM; in the data active = inhibition above about 50%;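 also: promastigotes grown with compound for 44 hours at 28 °C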
Ba/F3 V617F tox: lowers viability of Ba/F3 cells expressing EpoR and JAK2V617F; inhibition, % at 5.6 µM; actives 1.1% (n = 220,000); ATP luminescence; AID 1446;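 active = inhibition above the campaign mean plus 3 SD over all tested compounds, cut at about 24% in these data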;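 also: cytokine-independent growth of Ba/F3 cells driven by EpoR plus mutant JAK2; 0% = DMSO-treated cells and 100% = JAK inhibitor I control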
b-catenin transl: modulators of beta-catenin nuclear translocation; nuclear translocation activity, % at 5 µM; HeLa beta-catenin nuclear translocation, immunofluorescence imaging; actives 0.3% (n = 190,000);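 active = nuclear translocation activity above 50% at 5 µM, with a well cell count of 50 or more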;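 also: per-cell ratio of nuclear to cytoplasmic median beta-catenin stain intensity; plate controls were DMSO negative control for no effect and GSK-3 inhibitor IX positive control for full effect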
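Test system: HeLa cells, endogenous beta-catenin; Compound: single 5 µM dose plus 0.02–20 µM confirmation series; Times: compound exposure 24 h at 37°C; Signal: fluorescence imaging of beta-catenin antibody stain plus DAPI; Read-out: % activation, nuclear-to-cytoplasmic median beta-catenin signal ratio per cell.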
BaF3 parental: parental Ba/F3 viability inhibition as JAK2V617F counter-screen | actives 1.1% (n = 220,000) | inhibition, % at 5.6 µM | CellTiter-Glo ATP luminescence;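 active = inhibition above a per-campaign cutoff, the mean inhibition of all tested compounds plus 3 SD, cut at about 27% in these data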;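 also: 0% = DMSO wells and 100% = JAK Inhibitor I control wells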
APP transl inh: APP translation inhibition | SH-SY5Y APP 5'UTR-luciferase reporter, luminescence | inhibition, % at 2 µM | actives 0.82% (n = 190,000);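 active = inhibition above a set limit, derived from the sample mean plus 3 SD, cut at about 45% in these data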
MT stabilizer: microtubule stabilizers in HeLa cells | actives 0.83% (n = 200,000) | % tubulin-high responders, % at 10 µM | HeLa tubulin immunostaining HCS, 24 h; share of cells brighter than vehicle mean+2SD;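 active = plate Z-score above 3 for both tubulin-high and condensed-nucleus cell shares, with cell loss under 80%, at 10 µM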;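 also: anti alpha tubulin signal scored within the nucleus-defined area of each cell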
Active calls of the source: *. Compounds with a hit are over-represented: about 9.6% of the library has one in this group of screens.

Results for COc1ccc(NC(=O)/C(C#N)=C/c2c(C)nn(-c3ccc(F)cc3)c2Cl)cc1Cl ?
Lmaj promast: 95.6*; Ba/F3 V617F tox: -1.4; b-catenin transl: -4.3; BaF3 parental: 4.1; APP transl inh: -6.0; MT stabilizer: 4.4

Results for Cc1ccc(S(=O)(=O)N(CC(=O)NCc2ccco2)Cc2ccccc2F)cc1 ?
Lmaj promast: 92.7*; Ba/F3 V617F tox: 0.3; b-catenin transl: 0.7; BaF3 parental: 4.5; APP transl inh: -8.6; MT stabilizer: 2.3

How did Cc1[nH]n(-c2ccccc2)c(=O)c1C=Nc1cccc2cccnc12 do in these assays?
Lmaj promast: 64.4*; Ba/F3 V617F tox: -1.2; b-catenin transl: 0.1; BaF3 parental: 5.0; APP transl inh: 69.9*; MT stabilizer: 4.9

Results for COc1ccccc1N(CC(O)CN(c1ccccc1)S(C)(=O)=O)S(=O)(=O)c1ccccc1 (centres undefined) ?
Lmaj promast: -2.3; Ba/F3 V617F tox: 3.1; b-catenin transl: -0.4; BaF3 parental: 2.9; APP transl inh: 10.5; MT stabilizer: 2.9

Results for CC(=O)Nc1ccc(/C=C/c2ccc3c([N+](=O)[O-])cccc3n2)cc1 ?
Lmaj promast: 1.3; Ba/F3 V617F tox: 4.1; b-catenin transl: 0.4; BaF3 parental: 7.6; APP transl inh: -64.7; MT stabilizer: 11.9

How did OC1(C(F)(F)F)CC(c2ccc3ccccc3c2)=NO1 (centres undefined) do in these assays?
Ba/F3 V617F tox: -1.8; b-catenin transl: -0.2; BaF3 parental: 5.1

How did O=C(CNC1CCCC1)Nc1ccc(N2CCCCCC2)cc1 do in these assays?
Lmaj promast: 85.0*; Ba/F3 V617F tox: 1.5; b-catenin transl: 0.0; BaF3 parental: 8.0; APP transl inh: -6.2; MT stabilizer: 5.3

Results for COc1ccc(NC(=S)N2CCN(C/C=C/c3ccccc3)CC2)cc1 ?
Lmaj promast: 85.6*; Ba/F3 V617F tox: 1.9; b-catenin transl: -0.4; BaF3 parental: 4.1; APP transl inh: 2.8; MT stabilizer: 5.8

What do the screens show for `Cc1cccc(NC(=S)N2CCC(N(C)CC3CCCO3)CC2)c1` (centres undefined)?
Lmaj promast: 85.5*; Ba/F3 V617F tox: 4.2; b-catenin transl: 0.0; BaF3 parental: 4.0; APP transl inh: -9.2; MT stabilizer: 1.3

What do the screens show for `O=C(Cn1cnc2cc([N+](=O)[O-])ccc2c1=O)NCc1ccccc1`?
Lmaj promast: 59.9*; Ba/F3 V617F tox: 1.2; b-catenin transl: -2.3; BaF3 parental: 3.0; APP transl inh: -12.9; MT stabilizer: 5.1

How did Cc1ccc(NC(=O)Cn2cc(S(=O)(=O)c3ccccc3)c(=O)c3cc(F)ccc32)cc1 do in these assays?
Lmaj promast: -6.9; Ba/F3 V617F tox: -3.8; b-catenin transl: -1.5; BaF3 parental: 1.9; APP transl inh: -34.9; MT stabilizer: 4.0

What do the screens show for `O=C1NCCCC2c3cc(O)c4ccccc4c3OC12N1CCCCC1` (centres undefined)?
Lmaj promast: 100.1*; Ba/F3 V617F tox: 9.0; b-catenin transl: 0.8; BaF3 parental: 5.7; APP transl inh: 11.3; MT stabilizer: 2.7

How did Cc1cccc(Nc2nc(-c3cccs3)cs2)n1 do in these assays?
Lmaj promast: 56.6*; Ba/F3 V617F tox: 0.4; b-catenin transl: 3.0; BaF3 parental: 3.7; APP transl inh: -208.2; MT stabilizer: 2.1

How did COc1cccc(Cn2cnc3c(NS(=O)(=O)c4ccc(Cl)cc4Cl)c(C)c(C)cc32)c1 do in these assays?
Lmaj promast: -1.3; Ba/F3 V617F tox: -6.9; BaF3 parental: -1.8; APP transl inh: -1.7; MT stabilizer: 4.0

Results for CN=c1scc(-c2ccc([N+](=O)[O-])cc2)n1/N=C/c1ccco1 ?
Lmaj promast: -5.2; Ba/F3 V617F tox: 1.4; b-catenin transl: -1.2; BaF3 parental: 7.8; APP transl inh: -196.4; MT stabilizer: 1.8

What do the screens show for `Cc1ccc(S(=O)(=O)NCc2ccc(C(=O)N3CCN(Cc4ccccc4)CC3)cc2)cc1`?
Lmaj promast: 76.8*; Ba/F3 V617F tox: -1.9; BaF3 parental: 2.2; APP transl inh: -11.9; MT stabilizer: 1.5

How did CC(C)c1ccccc1-n1c(SCc2cc(=O)oc3ccc4ccccc4c23)nnc1-c1cccnc1 do in these assays?
Lmaj promast: 54.3*; Ba/F3 V617F tox: 1.3; b-catenin transl: 0.6; BaF3 parental: -0.3; APP transl inh: 3.0; MT stabilizer: 6.5

How did O=C(O)CC12CC3CC(C1)CC(n1ncc(NCc4ccco4)c(Cl)c1=O)(C3)C2 do in these assays?
Ba/F3 V617F tox: 0.4; b-catenin transl: -1.0; BaF3 parental: -0.4

Results for CCC(OC(=O)CC1Sc2ccccc2NC1=O)C(=O)NCC1CCCO1 (centres undefined) ?
Lmaj promast: -4.3; Ba/F3 V617F tox: -1.2; b-catenin transl: -2.2; BaF3 parental: -1.4; APP transl inh: -2.8; MT stabilizer: 3.2

How did O=C(Nc1ccccc1)N1CC=C(c2ccc(F)cc2)CC1 do in these assays?
Lmaj promast: 84.7*; Ba/F3 V617F tox: -4.1; b-catenin transl: -0.4; BaF3 parental: 3.9; APP transl inh: -94.2; MT stabilizer: 3.4

What do the screens show for `CC(C)CN(C(=O)CN1CCc2ccccc21)c1c(N)n(CC(C)C)c(=O)[nH]c1=O`?
Lmaj promast: -2.6; Ba/F3 V617F tox: 0.0; b-catenin transl: -3.0; BaF3 parental: 6.2; APP transl inh: -5.6; MT stabilizer: 7.3

What do the screens show for `Cc1ccsc1/C=C/c1ccc2cccc(O)c2n1`?
Lmaj promast: 98.2*; Ba/F3 V617F tox: -1.8; BaF3 parental: 2.8; APP transl inh: -147.8; MT stabilizer: 3.7

How did O=C(O)CCCNC(=O)/C(=C\c1ccc(Cl)cc1)NC(=O)c1ccc(Br)cc1 do in these assays?
Lmaj promast: -4.2; Ba/F3 V617F tox: 1.5; b-catenin transl: 1.0; BaF3 parental: 9.8; APP transl inh: -5.8; MT stabilizer: 3.2

What do the screens show for `Cn1c(CS(=O)Cc2c(Cl)cccc2Cl)nnc1SCc1c(Cl)cccc1Cl` (centres undefined)?
Lmaj promast: -5.4; Ba/F3 V617F tox: -2.7; b-catenin transl: 1.1; BaF3 parental: 7.6; APP transl inh: -5.5; MT stabilizer: 1.3

How did CCn1nc(C)c([N+](=O)[O-])c1C(=O)NNC(=O)c1ccc(Cl)cc1 do in these assays?
Ba/F3 V617F tox: -1.4; b-catenin transl: 4.7; BaF3 parental: -5.2

What do the screens show for `c1ccc2sc(NC3=NCN(CCN4CCOCC4)CN3)nc2c1`?
Lmaj promast: 84.0*; Ba/F3 V617F tox: 3.0; b-catenin transl: -0.7; BaF3 parental: 2.2; APP transl inh: -4.2; MT stabilizer: 1.1

What do the screens show for `Oc1ccc(Cl)cc1-c1cc(-c2ccccc2Cl)[nH]n1`?
Lmaj promast: 13.7; Ba/F3 V617F tox: -0.9; b-catenin transl: -7.6; BaF3 parental: 3.4; APP transl inh: -11.1; MT stabilizer: 3.9

Results for Cc1ccc(S(=O)(=O)c2nc(-c3cccs3)oc2NCCCN(C)C)cc1 ?
Lmaj promast: 98.4*; Ba/F3 V617F tox: -3.7; BaF3 parental: 6.9; APP transl inh: -9.8; MT stabilizer: 3.7

How did CN(CC(=O)Nc1ccc(C(N)=O)cc1)CC(=O)Nc1ccccc1Cl do in these assays?
Lmaj promast: 50.8*; Ba/F3 V617F tox: 2.1; BaF3 parental: 4.9; APP transl inh: 15.8; MT stabilizer: 1.4

How did CCS(=O)(=O)N1CCN(C2CCC(c3ccccc3)CC2)CC1 (centres undefined) do in these assays?
Lmaj promast: 98.7*; Ba/F3 V617F tox: 2.4; b-catenin transl: 2.5; BaF3 parental: 8.4; APP transl inh: 2.2; MT stabilizer: 4.3
